Here are results for 22 compounds from ChEMBL document CHEMBL4627260, “Optimisation of estrogen receptor subtype-selectivity of a 4-Aryl-4H-chromene scaffold previously identified by virtual screening” (Bioorg Med Chem, 2020).

The IC50 is the concentration that gives 50% inhibition. One may read the half-life as the time needed for the level to fall by half in the phase considered.

Data set [1] relates to MCF7. Nature of the data set: Antiproliferative activity against human MCF7 cells assessed as inhibition of cell viability after 72 hrs by MTT assay. Particulars: MCF7, 72 h. It counts as functional, cell-based. Put shortly:
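MCF-7 cells grown in Eagle's MEM with 10% fetal calf serum, 2 mM L-glutamine, penicillin/streptomycin and 1% non-essential amino acids. Seeded at 2.5×10^4 cells/mL, 24 h at 37 °C, 5% CO2. Dosed from ethanol stocks at 1 nM–100 μM final (vehicle 1% v/v ethanol), 72 h. MTT 1 mg/mL for 2 h in dark, DMSO solubilisation, absorbance 595 nm. Viability relative to vehicle; mean ± S.E.M., at least two experiments in triplicate.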
On the technique in general: Tetrazolium assays rely on reduction of a dye to a coloured formazan, in cell work by metabolically active cells.

Another data set has as its target T1, Estrogen receptor (Homo sapiens, UniProt P03372).
T1 sequence (P03372 whole entry): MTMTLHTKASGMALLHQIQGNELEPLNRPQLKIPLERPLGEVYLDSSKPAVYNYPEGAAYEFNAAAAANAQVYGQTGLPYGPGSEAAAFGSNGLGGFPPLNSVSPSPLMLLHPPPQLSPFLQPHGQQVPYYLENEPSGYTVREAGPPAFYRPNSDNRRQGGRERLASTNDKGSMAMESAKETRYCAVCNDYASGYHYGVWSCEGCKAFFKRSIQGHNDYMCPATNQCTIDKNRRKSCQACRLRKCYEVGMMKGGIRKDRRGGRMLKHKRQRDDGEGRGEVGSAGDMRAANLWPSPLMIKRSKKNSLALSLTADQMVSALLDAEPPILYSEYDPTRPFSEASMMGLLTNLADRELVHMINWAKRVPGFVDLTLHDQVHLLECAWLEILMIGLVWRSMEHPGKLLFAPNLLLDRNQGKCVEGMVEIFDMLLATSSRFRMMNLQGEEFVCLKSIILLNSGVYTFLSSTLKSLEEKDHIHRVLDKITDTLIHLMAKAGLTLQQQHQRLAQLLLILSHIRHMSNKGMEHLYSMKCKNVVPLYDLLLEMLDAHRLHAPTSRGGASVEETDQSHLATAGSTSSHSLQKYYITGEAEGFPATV
Nature of the data set: Displacement of fluorescent estrogen ligand from recombinant human full length untagged ERalpha expressed in baculovirus infected insect cells incubated in dark for 2 hrs by Beacon single-tube fluorescent polarization assay.

Data set [2] deals with MCF7. Nature of the data set: Toxicity in human MCF7 cells assessed as cell death at 10 uM incubated for 72 hrs by LDH assay relative to control. The conditions noted are these: mcf7, 72 h. It counts as cell-based. Put shortly: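 LDH release assay (CytoTox 96). MCF-7 cells seeded at 1×10^4 cells/well for 24 h, dosed with ethanol vehicle (1% v/v) and incubated 72 h. Medium mixed with substrate for 20 min at room temperature in dark, stopped, absorbance read at 490 nm. Lysis is percent of a lysis-solution control (100% lysis, 45 min); three experiments in triplicate, mean ± SEM.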

For a further data set, the target named is Estrogen receptor beta (Homo sapiens, UniProt Q92731). The data set can be described thus: Displacement of fluorescent estrogen ligand from recombinant human full length untagged ERbeta expressed in baculovirus infected insect cells incubated in dark for 2 hrs by Beacon single-tube fluorescent polarization assay.
Data set [3] is described as follows: Stability in human plasma assessed as half life by HPLC method. It counts as ADME, cell-free. The gist of the method:
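Human blood plasma (2.0 mL) mixed with PBS containing 10% DMSO (1.6 mL) and pre-warmed to 37 °C. Compound added as 400 μL of a 1.0 mg/mL stock. Aliquots of 100 μL quenched in 900 μL acetonitrile, centrifuged and filtered. Sampled every 15 min for 1 h, then hourly to 3 h, plus 24 h. C18 reverse-phase HPLC at 25 °C, H2O:ACN:MeOH mobile phase, 1.0 mL/min.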

Data set [4] in a line: Chemical stability of the compound in pH 7.4 phosphate buffer assessed as half life by HPLC method. Format: physicochemical. Put shortly: (§1)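 Stock of 5 mg compound in 10 mL mobile phase; 30 μL diluted into 1 mL phosphate buffer (pH 4, 7.4 or 9, British Pharmacopoeia). Injected immediately and sampled at 0, 5, 30, 60, 90, 120 min and 21 h. HPLC with UV detection at 254 nm, acetonitrile:water 80:20 mobile phase, 1 mL/min over 10 min.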

A short description of data set [5]: Chemical stability of the compound in pH 9 phosphate buffer assessed as half life by HPLC method. It counts as physicochemical. The gist of the method:
as §1

Data set [6] can be described thus: Chemical stability of the compound in phosphate buffer at pH 4 assessed as compound remaining after 30 mins by HPLC method. It counts as physicochemical. Particulars: read-out: Stability. The gist of the method: as §1

SMILES strings stand for the structures. Where only a bound is given, the exact number is not on record here.

Sequence of Estrogen receptor beta (Q92731 whole entry): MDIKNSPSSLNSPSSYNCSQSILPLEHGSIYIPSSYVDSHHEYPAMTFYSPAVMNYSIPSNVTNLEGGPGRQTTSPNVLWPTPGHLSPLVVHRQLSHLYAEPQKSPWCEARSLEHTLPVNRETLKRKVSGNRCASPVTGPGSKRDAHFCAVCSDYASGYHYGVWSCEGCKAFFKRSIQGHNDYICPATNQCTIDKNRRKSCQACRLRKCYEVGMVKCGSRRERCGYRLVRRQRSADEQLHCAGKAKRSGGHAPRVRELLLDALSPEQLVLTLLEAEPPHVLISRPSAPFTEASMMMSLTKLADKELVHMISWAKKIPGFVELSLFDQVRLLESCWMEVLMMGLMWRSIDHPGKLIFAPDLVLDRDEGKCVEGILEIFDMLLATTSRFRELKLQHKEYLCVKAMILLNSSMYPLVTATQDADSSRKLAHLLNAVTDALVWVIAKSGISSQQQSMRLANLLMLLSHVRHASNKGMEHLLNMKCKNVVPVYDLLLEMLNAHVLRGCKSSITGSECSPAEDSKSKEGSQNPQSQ

Take `N#CC1=C(N)Oc2cc(O)ccc2C1c1ccc(OCCN2CCOCC2)cc1` (configuration not stated): the IC50 in the data set with MCF7 [1] is 35.3 µM; at Estrogen receptor it was 14 µM; on Estrogen receptor beta, over 50 µM. The Activity with MCF7 [2] was 0%.

Turning to `CCOC(=O)C1=C(N)Oc2cc(O)ccc2C1c1ccc(OCCN2CCCC2)cc1` (configuration not stated), the IC50 in the data set on MCF7 [1] was 27.3 µM; at Estrogen receptor it was 1.41 µM; at Estrogen receptor beta it was 3.1 µM. Moreover, the Activity in the data set with MCF7 [2] was 0%.

For `CCOC(=O)C1=C(N)Oc2cc(O)ccc2C1c1ccc(OC)c(OC)c1` (configuration not stated), in the data set on MCF7 [1], the IC50 is over 100 µM.

Regarding `COC(=O)C1=C(N)Oc2cc(O)ccc2C1c1ccccc1` (configuration not stated), the IC50 turned out to be 10.8 µM with MCF7 [1], 3.3 µM on Estrogen receptor and 1.59 µM at Estrogen receptor beta.

Regarding `CC/C(=C(\c1ccccc1)c1ccc(OCCN(C)C)cc1)c1ccccc1` [TAMOXIFEN], in the data set with MCF7 [2], the Activity is recorded as 13.4%.

With `N#CC1=C(N)Oc2cc(O)ccc2C1c1ccc(OCCN2CCCC2)cc1` (configuration not stated), the results for the IC50 with MCF7 [1], on Estrogen receptor and on Estrogen receptor beta were over 50 µM, 0.89 µM and over 10 µM, respectively.

On to `COC(=O)C1=C(N)Oc2cc(O)ccc2C1c1ccc(OCCN2CCCCC2)cc1` (configuration not stated), for which the figures for the IC50 with MCF7 [1], at Estrogen receptor and at Estrogen receptor beta were 16.2 µM, 0.05 µM and 0.22 µM, respectively. Besides, in the data set on MCF7 [2], the Activity stood at 0%.

As for `COC(=O)C1=C(N)Oc2cc(O)ccc2C1c1ccc(OCCN2CCOCC2)cc1` (configuration not stated), the IC50 was over 100 µM in the data set with MCF7 [1], 109 µM on Estrogen receptor and 0.63 µM on Estrogen receptor beta.

On to `CCCCOC(=O)C1=C(N)Oc2cc(O)ccc2C1c1ccc(OCCN2CCCC2)cc1` (configuration not stated), for which the IC50 was 7.73 µM in the data set with MCF7 [1], 0.02 µM on Estrogen receptor and 6.55 µM on Estrogen receptor beta.

As to `CCOC(=O)C1=C(N)Oc2cc(O)ccc2C1c1ccc(OCCN2CCOCC2)cc1` (configuration not stated), the IC50 stood at 18.8 µM in the data set on MCF7 [1], 0.22 µM on Estrogen receptor and 2.44 µM on Estrogen receptor beta. Besides, the Activity in the data set with MCF7 [2] was found to be 0%.

`CCOC(=O)C1=C(N)Oc2cc(O)ccc2C1c1ccc(O)cc1` (configuration not stated): the IC50 in the data set on MCF7 [1] is over 100 µM.

Regarding `COC(=O)C1=C(N)Oc2cc(O)ccc2C1c1ccc(OCCN2CCCC2)cc1` (configuration not stated), the IC50 turned out to be 19.6 µM in the data set on MCF7 [1], 0.02 µM at Estrogen receptor and 0.35 µM at Estrogen receptor beta. Besides, in the data set with MCF7 [2], the Activity amounted to 0%.

For `CC(C)(C)OC(=O)C1=C(N)Oc2cc(O)ccc2C1c1ccc(OCCN2CCCCC2)cc1` (configuration not stated), the IC50 was 2.65 µM in the data set with MCF7 [1], 0.09 µM on Estrogen receptor and 0.37 µM on Estrogen receptor beta.

For the compound `CCCCOC(=O)C1=C(N)Oc2cc(O)ccc2C1c1ccc(OCCN2CCCCC2)cc1` (configuration not stated), the half-life in data set [3], in data set [4] and in data set [5] was over 24 h each time. Further, the IC50 with MCF7 [1] amounted to 31.8 µM; at Estrogen receptor, 0.03 µM; at Estrogen receptor beta, 2.35 µM. In data set [6], the remaining at 0.5 h amounted to 32%.

With `CCOC(=O)C1=C(N)Oc2cc(O)ccc2C1c1ccccc1` (configuration not stated), the IC50 is over 100 µM in the data set with MCF7 [1], 2.36 µM at Estrogen receptor and 0.61 µM on Estrogen receptor beta.

For the compound `N#CC1=C(N)Oc2cc(O)ccc2C1c1ccccc1` (configuration not stated), the IC50 is over 100 µM with MCF7 [1], over 10 µM at Estrogen receptor and 8.39 µM at Estrogen receptor beta.

For `CCOC(=O)C1=C(N)Oc2cc(O)ccc2C1c1ccc(OCc2ccccc2)cc1` (configuration not stated), the 50% inhibitory concentration (IC50) is 4.5 µM with MCF7 [1], 40.3 µM on Estrogen receptor and over 100 µM at Estrogen receptor beta.

On to `CC(C)(C)OC(=O)C1=C(N)Oc2cc(O)ccc2C1c1ccc(OCCN2CCCC2)cc1` (configuration not stated), for which the IC50 was 10 µM with MCF7 [1], 0.01 µM at Estrogen receptor and 0.67 µM at Estrogen receptor beta.

`N#CC1=C(N)Oc2cc(O)ccc2C1c1ccc(OCCN2CCCCC2)cc1` (configuration not stated): the IC50 was determined as 23.2 µM in the data set on MCF7 [1], 1.47 µM at Estrogen receptor and 10.4 µM at Estrogen receptor beta.

`CCOC(=O)C1=C(N)Oc2cc(O)ccc2C1c1ccc(OCCN2CCCCC2)cc1` (configuration not stated): the half-life in data set [3], in data set [4] and in data set [5] was over 24 h in each case. For the same compound, the IC50 stood at 8.75 µM with MCF7 [1], 0.02 µM on Estrogen receptor and 0.06 µM at Estrogen receptor beta. In addition, in the data set on MCF7 [2], the Activity is 0%. In addition, in data set [6], the remaining at 0.5 h was determined as 27%.

In the case of `CCOC(=O)C1=C(N)Oc2cc(O)ccc2C1c1ccc(OCC)cc1` (configuration not stated), the IC50 with MCF7 [1] was over 100 µM.

`COC(=O)C1=C(N)Oc2cc(O)ccc2C1c1ccc(O)cc1` (configuration not stated): the IC50 with MCF7 [1] is over 100 µM; at Estrogen receptor, 0.79 µM; on Estrogen receptor beta it was 10 µM.
